The results in this text go back to ChEMBL document CHEMBL1156628, “Further studies on lead compounds containing the opioid pharmacophore Dmt-Tic” (J Med Chem, 2008).

In general, Ki refers to the dissociation constant of the complex between target and ligand, obtained from inhibition or displacement.

Active and inactive are the calls of the source. Where a SMILES comes first, the peptide text is derived from it. [ ]: non-standard residue; d: D form. The star is where a group is joined. Dmt = Cc1cc(O)cc(C)c1C[C@H](N)C(=O)O; Tic = O=C(O)[C@@H]1Cc2ccccc2CN1; NHBn = c1ccc(CN*)cc1; NHPh = c1ccc(N*)cc1

Series [1] has as its target Delta-type opioid receptor (Rattus norvegicus, UniProt P33533). The series can be described thus: Displacement of [3H]deltorphin2 from delta opioid receptor in Sprague-Dawley rat brain P2 synaptosomal membrane. The method in brief: (§1)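 Competition binding to Sprague-Dawley rat brain P2 synaptosomal membranes, preincubated to strip endogenous opioids and stored at −80 °C in buffered 20% glycerol. Incubated at equilibrium for 2.5 h at 23 °C. Separated on polyethylenimine-soaked (0.1%) glass-fibre filters washed three times in ice-cold buffered BSA. Duplicates at five to eight doses, 3–5 independent membrane preparations; Ki by Cheng–Prusoff, mean ± SE.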

The target of a further series is Mu-type opioid receptor (Rattus norvegicus, UniProt P33535). Nature of the series: Displacement of [3H]DAMGO from mu opioid receptor in Sprague-Dawley rat brain P2 synaptosomal membrane. Summed up: as §1
Background: Displacement assays read how much labelled ligand stays bound in the presence of the test substance.

In series [2] the target is Delta-type opioid receptor (Mus musculus, UniProt P32300). The series can be described thus: Antagonist activity at delta opioid receptor in mouse vas deferens assessed as effect on deltorphin 2-induced response. Format: functional, tissue-based. To be noted: read-out: pA2 (converted). The method in brief: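 Single mouse vas deferens suspended in an organ bath in balanced physiological salt buffer, pH 7.5. Agonism measured as inhibition of electrically evoked contraction, with IC50 taken from dose-response curves; DPDPE was the internal standard. Antagonism tested against deltorphin II and given as pA2 (Schild plot / Kosterlitz and Watt method). Values are mean ± SE of separate tissue assays.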

The species named for another series is Rattus norvegicus. Nature of the series: Selectivity ratio of Ki for mu opioid receptor in Sprague-Dawley rat brain to Ki for delta opioid receptor in Sprague-Dawley rat brain.
The next series relates to Plasma. Nature of the series: Stability in Swiss mouse plasma after 4 hrs. It is filed as ADME, cell-free.
The next series has as its system Brain. Nature of the series: Stability in Swiss mouse brain after 2 hrs. Format: ADME, tissue-based.
Series [3] deals with Mus musculus. Nature of the series: Analgesic activity in icv dosed Swiss-Webster mouse after 10 mins by hot plate test. Format: functional, organism-based. The method in brief:
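Male Swiss-Webster mice (20–25 g) given 5 μL of peptide in saline icv at bregma; only mice with a correct needle tract were counted. For hot plate: 55 ± 0.1 °C, start 10 min post-dose, latency to jump, lick or shake hind paw, 30 s cut-off, repeated every 10 min.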
In general terms: Thermal pain tests record how soon the animal reacts.

Series [4] concerns Mus musculus. Nature of the series: Analgesic activity in icv dosed Swiss-Webster mouse by tail flick test. Format: functional, organism-based.
The test system of series [5] is Mus musculus. The series can be described thus: Antinociceptive activity in Swiss-Webster mouse at 10 ug, icv after 10 mins by hot plate test in presence of naltrindole. Format: functional, organism-based. Summed up:
(§2)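 Mice given sc naltrindole (3 mg/kg) or naloxone (10 mg/kg), then 20 min later 10 µg/mouse icv in 5 μL saline. Nociception measured by hot-plate (55 °C, latency to jump/lick/paw-shake, 30 s cut-off, every 10 min) or tail-flick.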

For series [6], the system named is Mus musculus. Nature of the series: Antinociceptive activity in Swiss-Webster mouse at 10 ug, icv after 10 mins by hot plate test in presence of naloxone. Format: functional, organism-based. Summed up: as §2
Series [7] relates to Mus musculus. The series can be described thus: Antinociceptive activity in Swiss-Webster mouse at 10 ug, icv by tail flick test in presence of naltrindole. It is filed as functional, organism-based. Summed up:
as §2

The subject of series [8] is Mus musculus. The series can be described thus: Antinociceptive activity in Swiss-Webster mouse at 10 ug, icv by tail flick test in presence of naloxone. It is filed as functional, organism-based. The method in brief:
as §2

Series [9] concerns Mus musculus. Nature of the series: Toxicity in Swiss-Webster mouse assessed as induction of sedation at 10 ug, icv. It is filed as organism-based. To be noted: in vivo, icv_or_intrathecal.
Series [10] deals with Mus musculus. Nature of the series: Toxicity in icv dosed Swiss-Webster mouse assessed as induction of convulsion. Format: organism-based. To be noted: in vivo, icv_or_intrathecal.
The test system of series [11] is Mus musculus. Nature of the series: Toxicity in Swiss-Webster mouse assessed as induction of agitated behavior at 10 ug, icv. Format: organism-based. To be noted: in vivo, icv_or_intrathecal.

Chain of Mu-type opioid receptor (P33535 whole entry): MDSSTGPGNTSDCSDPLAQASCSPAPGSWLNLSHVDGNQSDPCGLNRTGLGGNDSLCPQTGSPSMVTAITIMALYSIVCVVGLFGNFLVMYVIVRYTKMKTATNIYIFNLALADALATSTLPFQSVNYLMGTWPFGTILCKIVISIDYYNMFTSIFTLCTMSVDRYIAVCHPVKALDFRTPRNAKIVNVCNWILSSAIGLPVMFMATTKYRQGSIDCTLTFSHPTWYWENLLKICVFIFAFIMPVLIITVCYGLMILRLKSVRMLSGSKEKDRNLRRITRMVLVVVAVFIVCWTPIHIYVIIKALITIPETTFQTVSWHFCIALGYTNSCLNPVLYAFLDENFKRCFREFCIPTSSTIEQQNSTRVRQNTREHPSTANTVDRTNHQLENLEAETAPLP
Chain of Delta-type opioid receptor (Rattus norvegicus, UniProt P33533) (P33533 whole entry): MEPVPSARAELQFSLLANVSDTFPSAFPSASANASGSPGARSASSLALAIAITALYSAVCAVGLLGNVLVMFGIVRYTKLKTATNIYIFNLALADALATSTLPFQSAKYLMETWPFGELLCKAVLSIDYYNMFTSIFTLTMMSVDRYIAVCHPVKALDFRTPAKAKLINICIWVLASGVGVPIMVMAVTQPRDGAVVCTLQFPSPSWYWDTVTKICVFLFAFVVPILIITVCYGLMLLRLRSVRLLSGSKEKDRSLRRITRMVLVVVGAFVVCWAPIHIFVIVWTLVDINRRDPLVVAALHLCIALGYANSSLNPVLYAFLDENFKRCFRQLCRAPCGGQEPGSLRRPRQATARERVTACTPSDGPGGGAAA
Chain of Delta-type opioid receptor (Mus musculus, UniProt P32300) (P32300 whole entry): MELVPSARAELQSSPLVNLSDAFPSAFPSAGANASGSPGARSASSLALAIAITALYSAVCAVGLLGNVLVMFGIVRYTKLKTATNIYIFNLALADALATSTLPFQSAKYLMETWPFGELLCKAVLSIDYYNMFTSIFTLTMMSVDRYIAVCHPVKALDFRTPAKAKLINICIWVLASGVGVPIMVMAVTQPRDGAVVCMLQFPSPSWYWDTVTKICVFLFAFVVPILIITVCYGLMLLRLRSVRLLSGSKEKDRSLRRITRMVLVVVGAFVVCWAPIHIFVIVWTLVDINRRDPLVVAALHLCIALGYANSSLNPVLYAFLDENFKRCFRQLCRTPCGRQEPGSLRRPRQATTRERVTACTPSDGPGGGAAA

Take `Cc1cc(O)cc(C)c1C[C@H](N)C(=O)N1Cc2ccccc2C[C@H]1C(=O)N[C@H](CC(=O)O)C(=O)Nc1ccccc1`: the Ki in series [1] turned out to be 0.058 nM; at Mu-type opioid receptor, 7.49 nM. In addition, the Kb in series [2] was 2.4 nM. In addition, in the series listed under Rattus norvegicus, the Ratio Ki worked out at 129.
The like results for `Cc1cc(O)cc(C)c1C[C@H](N)C(=O)N1Cc2ccccc2C[C@H]1C(=O)N[C@@H](CC(=O)O)C(=O)N(C)c1ccccc1` were, in that order, 0.186 nM, 364 nM, 1.78 nM and 1960.
For `Cc1cc(O)cc(C)c1C[C@H](N)C(=O)N1Cc2ccccc2C[C@H]1C(=O)NCC(=O)Nc1ccccc1` (H-[Dmt]-[Tic]-Gly-NHPh), in the series filed under Rattus norvegicus, the Ratio Ki came out at 4.
As for `Cc1cc(O)cc(C)c1C[C@H](N)C(=O)N1Cc2ccccc2C[C@H]1C(=O)N[C@@H](CC(=O)O)C(=O)Nc1ccccc1`, the Ki in series [1] stood at 0.036 nM; on Mu-type opioid receptor, 10.8 nM. The Kb in series [2] was 0.398 nM. The Ratio Ki in the series filed under Rattus norvegicus was 300.
Turning to `Cc1cc(O)cc(C)c1C[C@H](N)C(=O)N1Cc2ccccc2C[C@H]1C(=O)N[C@@H](CC(=O)O)c1nc2ccccc2n1C`, the Ki in [1] amounted to 0.059 nM; at Mu-type opioid receptor, 5.93 nM. The Kb in series [2] is 0.126 nM. The Stability result in the series on Plasma and with Brain was “Stable” in each case. For the same compound, the Activity result was “Dose-dependent effect” in the series with Mus musculus [3], “Dose-dependent effect” in the series on Mus musculus [4], “Toxic” in the series on Mus musculus [9] and “Toxic” in the series on Mus musculus [10]. For the same compound, the outcome in the series with Mus musculus [5] and in the series with Mus musculus [6] was Active. Besides, the result with Mus musculus [7] and with Mus musculus [8] was inactive. Further, in the series filed under Rattus norvegicus, the Ratio Ki stood at 101.
On to `Cc1cc(O)cc(C)c1C[C@H](N)C(=O)N1Cc2ccccc2C[C@H]1C(=O)N[C@@H](CC(=O)O)C(=O)NCc1ccccc1` (H-[Dmt]-[Tic]-Asp-NHBn), for which the Ki in series [1] was 0.054 nM; on Mu-type opioid receptor, 309 nM. Also, in series [2], the Kb is 2.95 nM.
On to `Cc1cc(O)cc(C)c1C[C@H](N)C(=O)N1Cc2ccccc2C[C@H]1C(=O)NCC(=O)NCc1ccccc1` (H-[Dmt]-[Tic]-Gly-NHBn), for which the Ratio Ki in the series filed under Rattus norvegicus is 5.
In the case of `Cc1cc(O)cc(C)c1C[C@H](N)C(=O)N1Cc2ccccc2C[C@H]1C(=O)N[C@H](CC(=O)O)c1nc2ccccc2n1C`, the inhibition constant (Ki) worked out at 0.07 nM in [1] and 11.8 nM at Mu-type opioid receptor. The Kb in [2] is 0.224 nM. In the series listed under Rattus norvegicus, the Ratio Ki was determined as 169.
Take `Cc1cc(O)cc(C)c1C[C@H](N)C(=O)N1Cc2ccccc2C[C@H]1C(=O)N[C@@H](CC(=O)O)c1nc2ccccc2[nH]1`: the Kb in series [2] was 0.126 nM. Further, the Stability entry in the series on Plasma and in the series on Brain was “Stable” in each case. Moreover, the Activity entry is “Dose-dependent effect” in the series with Mus musculus [3], “Dose-dependent effect” in the series with Mus musculus [4], “Toxic” in the series on Mus musculus [11] and “Toxic” in the series with Mus musculus [10]. Besides, the outcome in the series on Mus musculus [5] and in the series on Mus musculus [6] was Active. Besides, the outcome with Mus musculus [7] and in the series with Mus musculus [8] was inactive. Moreover, the Ratio Ki in the series filed under Rattus norvegicus worked out at 122.
As for `Cc1cc(O)cc(C)c1C[C@H](N)C(=O)N1Cc2ccccc2C[C@H]1C(=O)N[C@H](CC(=O)O)c1nc2ccccc2[nH]1`, the Ki in series [1] was 0.067 nM; at Mu-type opioid receptor, 16.1 nM. Besides, the Ratio Ki in the series filed under Rattus norvegicus was determined as 240.
As for `Cc1cc(O)cc(C)c1C[C@H](N)C(=O)N1Cc2ccccc2C[C@H]1C(=O)N[C@H](CC(=O)O)C(=O)N(C)c1ccccc1`, the values for the Ki (in series [1]; on Mu-type opioid receptor) were 0.084 nM and 45 nM, respectively. The Kb in series [2] is 8.71 nM. For the same compound, the Ratio Ki in the series listed under Rattus norvegicus was determined as 536.
As to `Cc1cc(O)cc(C)c1C[C@H](N)C(=O)N1Cc2ccccc2C[C@H]1C(=O)NCC(=O)N(C)c1ccccc1`, the Ki in [1] came to 0.143 nM; at Mu-type opioid receptor it was 1.75 nM. Further, the Kb in series [2] is 1.58 nM. Further, the Ratio Ki in the series filed under Rattus norvegicus was determined as 12.
